High-throughput results from PubChem.
In the library only some 2.3% were active in any assay of this set; here they are far more common.
Xi reactivation – reactivates the inactive X chromosome in mouse fibroblasts; XiGFP mouse fibroblasts, % GFP-positive cells imaging, 3 d; cells co-treated with 5-aza-dC sensitizer; scaled so ellipticine positive control = 100%; activation, % at 7.58 µM; 360,000 compounds, 0.055% hits;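 active means mean normalized replicate activation at least 10% and every replicate at or above 10%; inconclusive means only one of the two criteria met; inactive means mean below 10% and not all replicates reach 10%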;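 further: 0% = median of on-plate neutral control wells and 100% = ellipticine 6 µM median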
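Material: SV40-immortalized XiGFP fibroblast cells, line 68-5-11 | Buffer or medium: DMEM containing 5-aza-dC | Dosing: One concentration, pinned | Times: 3 d treatment, 15 min room-temperature fixation | Controls: Ellipticine 6 µM positive control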
FN deposition inh – fibronectin deposition inhibition | AH1F fibroblasts, Alexa488-fibronectin deposition fluorescence, overnight | inhibition, % at 12.6 µM | 350,000 compounds, 0.086% hits | AID 743247;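 active means mean inhibition across replicates of 30% or more, regardless of how many single replicates reach that level; inconclusive means mean under 30% yet at least half of replicates reach 30%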;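 further: positive control wells lacked labelled fibronectin entirely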
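Material: AH1F fibroblasts assembling fluorescent fibronectin matrix; amount: 10000 AH1F cells/well; medium: DMEM, 2% serum; reagent: Alexa488-fibronectin, 24 nM final in well; dosing: single compound dose, delivered by pin transfer; incubation: 1 h adhesion, overnight exposure; detection: fluorescence after three HBSS washes, excitation 485 nm, emission 525 nm; measure: fibronectin deposition inhibition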
EWS-Fli inh – inhibitors of EWS/Fli oncoprotein transcriptional activity; AID 651661; A673 NR0B1-luciferase reporter, viability-normalised; inhibition, % at 12.6 µM; 350,000 compounds, 0.67% hits;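 active means mean inhibition of at least 50% after viability correction, with every replicate also passing that limit; inconclusive means mean reaches 50% but only one of two replicates passes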;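 further: firefly luciferase signal divided by Alamar Blue viability fluorescence both relative to DMSO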
TROY signal inh – TROY signaling inhibition; Q293 LMP1-TROYcd NF-kB luciferase reporter, 4 h; inhibition, % at 10 µM; 360,000 compounds, 0.98% hits; AID 1347056;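 active means compounds whose plate-normalised and pattern-corrected inhibition of the luciferase reporter signal at the single screening dose is 50% or more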
LGR2 antag – inhibitors of bursicon-induced Drosophila LGR2 receptor cAMP signaling; inhibition, % at 9.99 µM; AID 720647; HEK293 LGR2, CRE-luciferase, bursicon-stimulated, 4 h; 380,000 compounds, 0.35% hits;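 active means drop in luminescence signal, shown as inhibition above about 50% in the replicate tests, limit read from the data, passing the limit was not always enough; inconclusive means probably only some replicates passing the limit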;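 further: agonist challenge used bursicon conditioned medium at about half maximal strength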
TWEAK Fn14 block – blocks TWEAK-Fn14 interaction in a reporter cell assay; AID 1159606; inhibition, % at 10 µM; 360,000 compounds, 2% hits; TWEAK-stimulated Fn14 reporter cells, luciferase luminescence, 8 h; in the data active means inhibition above about 50%
An asterisk follows results filed as active; ? = inconclusive; nt = not tested or not shown.

SMILES | Xi reactivation | FN deposition inh | EWS-Fli inh | TROY signal inh | LGR2 antag | TWEAK Fn14 block
C#C[C@]1(O)CCC2C3CCC4=Cc5oncc5CC4(C)C3CCC21C (stereo partly specified) | 0 | 3 | 7 | 51* | nt | 0
CC(=O)N1[C@@H]2CN(S(C)(=O)=O)C[C@H]1C2c1ccccc1 (stereo partly specified) | 0 | -5 | nt | nt | nt | nt
Cc1oc(-c2cccc3ccccc23)nc1CN1CCN(c2ncnc3ccccc23)CC1 | 0 | -2 | 20 | 42 | 34 | 69*
O=Cc1[nH]c2ccccc2c1N(C(=O)CCl)c1ccc([N+](=O)[O-])cc1 | 0 | 2 | 18 | 6 | ? | 22
O=C(C[C@@H]1CC[C@@H]2[C@H](COC[C@H](O)CN2CC2CC2)O1)NCc1ccc(Cl)cc1 | 0 | -3 | -7 | nt | 10 | nt
C[C@@H]1CN([C@@H](C)CO)C(=O)c2cc(C#Cc3cccc(F)c3)cnc2O[C@@H]1CN(C)C(=O)C1CCOCC1 | 1 | nt | 0 | nt | -4 | nt
CCOC(=O)/C(=C\c1ccc(N2CCC(c3ccccc3)=N2)cc1)C(C)=O | 0 | -3 | -3 | 42 | 22 | 29
CC(=O)Nc1ccc2c(c1)C(=O)N(C)[C@@H]1CC[C@@H](CC(=O)NCC3CCCCC3)O[C@H]1CO2 | 0 | -10 | -2 | nt | 10 | nt
COCC(=O)N1CCCCN2[C@H](CO)[C@H](c3ccc(-c4cccc(C)c4)cc3)[C@@H]2C1 | 0 | nt | -4 | nt | 62* | nt
COc1cc(C(C)=O)ccc1OCC(O)CN1CCN(c2ccccn2)CC1 (stereo unspecified) | 0 | 4 | 10 | -8 | 8 | 108*
Oc1c(CN2CCN(c3ccccn3)CC2)cc(Cl)c2cccnc12 | nt | nt | nt | -17 | nt | 107*
CCN1CCN(Cc2ccc(NC(=O)Nc3ccccc3)cc2)CC1 | nt | nt | nt | 53* | nt | 60*
COc1ccc(NC(=O)C2c3ccccc3OCC(=O)N2C2CC2)cc1 (stereo unspecified) | 0 | 0 | 3 | -15 | -1 | 1
C[C@@H]1CN([C@H](C)CO)C(=O)c2cc(NC(=O)Nc3ccc(C(F)(F)F)cc3)ccc2O[C@H]1CN(C)S(=O)(=O)c1ccc(Cl)cc1 | 0 | -10 | -6 | 18 | 0 | 53*
Cc1ccc(S(=O)(=O)n2nc(OC(=O)c3ccccc3F)cc2N)cc1 | 0 | 2 | 9 | 30 | -13 | 2
C/C=C/c1cnc2c(c1)C(=O)N([C@H](C)CO)C[C@@H](C)[C@@H](CN(C)S(=O)(=O)c1cn(C)cn1)O2 | 0 | nt | 3 | nt | -8 | nt
C[C@@H]1CN([C@H](C)CO)C(=O)c2cc(N(C)C)ccc2O[C@@H](C)CCCCO[C@H]1CN(C)Cc1ccncc1 | -1 | nt | 2 | nt | 29 | nt
C[C@@H]1CN([C@H](C)CO)C(=O)c2cc(C3=CCCC3)cnc2O[C@@H]1CN(C)S(C)(=O)=O | 0 | nt | -5 | nt | 12 | nt
COc1cccc2sc3ccc(C#CC4(N)CCCCC4)cc3c(=O)c12 | 0 | -1 | -100 | -58 | nt | -51
CCCCCCCOC(=O)C[N+](C)(C)CCOC1CC2CCC1(C)C2(C)C (stereo unspecified) | 0 | -4 | 67* | 63* | 23 | 46
N#CC1(C#N)CC(C=O)=C(N)C1(C#N)CC(=O)C12CC3CC(CC(C3)C1)C2 (stereo unspecified) | 0 | -6 | 5 | 31 | 2 | 87*
Cc1ccc(C(=O)c2oc3ccccc3c2NC(=O)c2cc(-c3ccccc3O)n[nH]2)cc1 | 23* | 7 | nt | 5 | 4 | -7
CC(C)(Oc1ccc(Cl)cc1)C(=O)NC1=NN(c2ccccc2)C(=O)C1 | 0 | 8 | nt | 55* | 5 | 19
O=C(CCn1cccn1)Nc1ccc2c(c1)OCCO2 | 0 | 10 | nt | 62* | 14 | 78*
COc1ccc(/C=N\NC(=O)c2ccc(Cn3cc(Br)c([N+](=O)[O-])n3)o2)c(OC)c1C | 0 | 17 | 9 | 5 | nt | 63*
SMILES | Xi reactivation | FN deposition inh | EWS-Fli inh | TROY signal inh | LGR2 antag | TWEAK Fn14 block
O=C(NC[C@@H]1CC[C@H]2[C@H](CN2S(=O)(=O)c2ccccc2[N+](=O)[O-])O1)Nc1ccccc1 | nt | nt | 6 | nt | nt | nt
O=C(O)c1cc(NC(=O)C2CCCO2)cc(C(=O)O)c1 (stereo unspecified) | 0 | 5 | 1 | 16 | 11 | 31
Cc1ccc(C(=O)NCCn2cc(SCC(=O)N3CCOCC3)c3ccccc32)cc1 | 0 | -4 | -25 | 78* | 1 | 86*
O=C(O)c1cc(/C=C/c2ccc(N3CCOCC3)c([N+](=O)[O-])c2)nc2ccccc12 | 0 | 0 | -21 | -42 | -4 | -7
CN1CCN(c2ccc(NC(=O)CSc3ccccc3)cc2F)CC1 | nt | 0 | nt | 37 | nt | 53*
COc1ccc(NC(=O)Nc2ccc3c(c2)C(=O)N([C@@H](C)CO)C[C@@H](C)[C@H](CN(C)C(=O)Nc2cccc4ccccc24)O3)cc1 | -1 | -14 | -7 | nt | -4 | nt
Cc1cccc2cc(/C=N/NC(=O)c3ccccc3O)c(Cl)nc12 | 0 | -3 | 20 | 57* | nt | 15
COc1ccc2c3c(n(C)c2c1)[C@H](CO)N(C(=O)C1CCCC1)CC31CCN(C(=O)CC2CC2)CC1 | 0 | nt | 9 | nt | -20 | nt
COC(=O)C1=C(C)N(Cc2cccc(C(F)(F)F)c2)C(=NCc2ccc(C(F)(F)F)cc2)NC1c1ccc(Cl)cc1 (stereo unspecified) | 0 | -9 | 41 | nt | 55* | nt
Cc1cc(C(=O)N/N=C/c2ccc([N+](=O)[O-])cc2)c2ccccc2n1 | 0 | 4 | 51* | 29 | 15 | 9
O=C(NCCCN1CCOCC1)[C@@H]1[C@@H](CO)[C@@H]2Cn3c(cccc3=O)[C@H]1N2C(=O)C1CCCC1 | 0 | nt | 5 | nt | -18 | nt
CCCCCCCn1c2c(c(=N)c3ccccc31)CCC2 | 2 | -14 | 58* | 46 | 27 | 56*
C[C@@H]1CN([C@H](C)CO)S(=O)(=O)c2ccc(C#Cc3cccc(F)c3)cc2O[C@H]1CN(C)C(=O)NC1CCCCC1 | 0 | 16 | 13 | nt | 15 | nt
CCC(=O)N(C)C[C@H]1Oc2ncc(C#CCC(C)C)cc2C(=O)N([C@@H](C)CO)C[C@@H]1C | 0 | 3 | -4 | nt | -18 | nt
Cc1ccccc1N=C1NN=C(c2ccccc2F)CS1 | 0 | -20 | -36 | 57* | nt | 68*
Cc1nc2ccc(NC(=O)c3cccs3)cc2c(=O)n1Cc1ccc(Cl)cc1 | nt | nt | nt | 70* | nt | 83*
CC(=O)COc1ncn(-c2ccccc2)n1 | nt | nt | nt | nt | nt | 87*
COc1ccc(-c2[nH]c(-c3ccc4c(c3)OCO4)nc2-c2ccccc2)cc1 | nt | -2 | nt | 60* | nt | 31
CCc1nc(N)nc(N)c1-c1ccc(NCCN)c([N+](=O)[O-])c1 | 0 | 5 | 45 | -3 | -15 | 3
COc1cccc2sc3cc(C#CC4(O)CCCCC4)ccc3c(=O)c12 | 0 | -1 | -40 | -70 | 98* | 13
COc1ccc(-c2nc(CSCC(=O)NCc3ccco3)c(C)o2)cc1 | nt | nt | nt | 30 | nt | 69*
COc1ccc(C(=O)O/N=C2\C(=O)N(C)c3ccccc32)cc1 | 0 | 8 | 14 | 11 | 8 | -38
